Screening results deposited in PubChem BioAssay by several laboratories.
A selection: hits, their analogues and other compounds. The true share with any hit is near 1.9%.
TDP2 absorb – human TDP2 enzyme inhibitors, primary screen, biochemical, epi absorbance, recombinant enzyme; inhibition, % at 12.8 µM; T5PNP hydrolysis, p-nitrophenol absorbance 415 nm; 0.34% of 370,000 active; Tyrosyl-DNA phosphodiesterase 2 (Homo sapiens), O95551; AID 720702, 2013;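 active = inhibition above the mean of all tested compounds plus 3 SD, set per campaign, cut at about 25% in these data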;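 note: 0% = DMSO with enzyme and 100% = buffer with substrate but no TDP2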
Target sequence (O95551 whole entry, looked up): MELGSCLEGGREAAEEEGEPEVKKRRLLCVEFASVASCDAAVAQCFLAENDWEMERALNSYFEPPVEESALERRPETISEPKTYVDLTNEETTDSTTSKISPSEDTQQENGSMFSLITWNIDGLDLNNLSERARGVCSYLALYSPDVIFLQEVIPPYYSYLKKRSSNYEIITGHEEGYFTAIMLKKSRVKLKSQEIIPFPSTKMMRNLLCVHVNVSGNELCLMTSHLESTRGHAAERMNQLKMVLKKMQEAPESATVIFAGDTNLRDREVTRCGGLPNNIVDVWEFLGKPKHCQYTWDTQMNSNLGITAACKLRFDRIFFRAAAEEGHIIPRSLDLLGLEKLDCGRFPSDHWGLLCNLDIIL
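Test system: Human TDP2 enzyme | Reagent: 5 mM T5PNP | Compound dosing: 12.8 µM single point, 1% DMSO | Incubation: Enzyme reaction with compound for 2 h at 37 °C | Technique: p-Nitrophenol epi absorbance | Read-out: % inhibition relative to enzyme-containing and enzyme-free wells | Benchmarks: High control without enzyme, low control DMSO plus TDP2 | Replicates: Singlicate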
UHRF1 binding – UHRF1 methylated DNA binding inhibitors, primary screen, counter-screen for MBD2 inhibitor project, biochemical, TR-FRET, human UHRF1, single concentration. inhibition, % at 4.4 µM. E3 ubiquitin-protein ligase UHRF1 (Homo sapiens), Q96T88. UHRF1 binding to methylated oligo. 0.75% of 370,000 active; in the data active = inhibition above about 21%;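 note: UHRF1 SRA domain binding a hemimethylated CpG hairpin DNA probe; 0% = median of test compound wells and 100% = reference inhibitor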
MBD2 inh – inhibitors of MBD2 binding to methylated DNA, primary screen, biochemical, TR-FRET, DNA-binding domain, human | Methyl-CpG-binding domain protein 2 (Homo sapiens), Q9UBB5 | MBD2 binding to methylated oligonucleotide | inhibition, % at 4.4 µM | 0.31% of 370,000 active | AID 686964, 2013; in the data active = inhibition above about 13%
LEDGF integ inh – blockers of LEDGF/p75-dependent integrase strand transfer – biochemical, TR-FRET, high throughput, primary screen; TR-FRET IN-LEDGF/p75 DNA integration, Eu/Cy5; inhibition, % at 3.7 µM; 0.64% of 370,000 active; AID 743269, 2014;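 active = inhibition above the screen-wide mean plus 3 SD, cut at about 13% in these data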;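 note: signal is the Cy5 over europium emission ratio at 671 and 618 nm; 0% = plate median of compound wells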
NSD2 inh – NSD2 histone methyltransferase inhibitors, primary screen, biochemical, AlphaScreen, single concentration, set 2; Histone-lysine N-methyltransferase NSD2 (Homo sapiens), O96028; NSD2 peptide methylation, 120 min; 0.54% of 310,000 active; AID 743445, 2014; inhibition, % at 12.5 µM; in the data active = inhibition above about 50%
Casp6 inh – human caspase-6 inhibitors, primary screen, biochemical, VEID-R110 fluorescence, single point, set 2 | purified caspase-6, Z-VEID-R110 cleavage fluorescence | 0.53% of 350,000 active | inhibition, % at 12.5 µM | P55212;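 active = mean inhibition across replicates at least about 35%, with every replicate also reaching that limit, limit read from the data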;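 note: 0% = median of neutral control wells and 100% = no fluorescence left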
Alpha artifact – AlphaScreen signal interference with preloaded methylated product, dose response, artefact control for NSD2 inhibitor project, biochemical, cherry-picked samples; AC35, µM (doses to about 10 µM), inactives show top-dose activity change, negative = signal loss; AlphaScreen artifact counterscreen, preloaded methylated H4 peptide; shares compounds with NSD2 inh; 9.4% of 1,500 active; call rule not given here
Starred values were filed as active, the others as inactive; nt = no result shown.

SMILES	TDP2 absorb	UHRF1 binding	MBD2 inh	LEDGF integ inh	NSD2 inh	Casp6 inh	Alpha artifact
C[C@@H]1CN([C@H](C)CO)C(=O)c2cc(NC(=O)Nc3ccccc3)ccc2O[C@@H](C)CCCCO[C@@H]1CN(C)C(=O)C1CCCCC1	nt	nt	nt	nt	nt	-4	nt
CCCC(=O)N1C[C@@H]2[C@H](c3ccccc31)[C@H](CO)N2Cc1cocn1	nt	nt	nt	nt	nt	2	nt
C/C(=N\NC(=O)CSc1nc2ccccc2o1)c1ccc(O)cc1	6	-2	4	4	51*	1	-5%
COc1ccc(N2CCOCC2)c(NC(=O)c2ccc3c(c2)OCO3)c1	0	0	3	6	53*	-2	-1%
Cc1ccc(Nc2nnc(SCC(=O)Nc3ccc(S(=O)(=O)N4CCOCC4)cc3)s2)cc1	1	2	5	-6	62*	nt	-3%
CCc1ccc(NC(=O)c2cc(-c3ccc4c(c3)OCO4)on2)cc1	2	-2	3	-4	87*	-2	1%
C[C@H]1CN([C@@H](C)CO)C(=O)Cc2cc(NC(=O)C3CCCCC3)ccc2O[C@H]1CN(C)Cc1ccc(Oc2ccccc2)cc1	nt	nt	nt	nt	nt	0	nt
Cc1cc(C)cc(-n2nnc(C(=O)NCc3ccccc3)c2N)c1	-7	-1	-3	0	nt	nt	nt
CNC(=O)C[C@@H]1CC[C@@H]2[C@H](COc3ccc(NC(=O)Nc4ccc(F)c(F)c4)cc3C(=O)N2C)O1	nt	nt	nt	nt	nt	1	nt
